Calls of active or inactive are those of the source. No cut-off for these calls is given here.
Key:
NCI-H460 [1] = experiment: Cytotoxicity against human NCI-H460 cells assessed as cell viability at 50 uM for 24 hrs by MTT assay; type: functional; conditions: NCI-H460, 24 h, read-out: Activity
Method in brief: (§1)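 MTT was given for 4 h at 37 °C, formazan was solubilized in DMSO and absorbance taken at 570. Viability is % of untreated control. IC50 came from four independent experiments. n = 4.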

NCI-H460 [2] = experiment: Cytotoxicity against human NCI-H460 cells assessed as cell viability at 100 uM for 24 hrs by MTT assay; type: functional; conditions: NCI-H460, 24 h, read-out: Activity; method in brief: as §1
NCI-H460 [3] = experiment: Cytotoxicity against human NCI-H460 cells assessed as cell viability at 500 uM for 24 hrs by MTT assay; type: functional; conditions: NCI-H460, 24 h, read-out: Activity; method in brief: as §1
NCI-H460 [4] = experiment: Cytotoxicity against human NCI-H460 cells assessed as cell viability at < 20 uM for 24 hrs by MTT assay; type: functional, cell-based; method in brief: as §1
NCI-H460 [5] = experiment: Cytotoxicity against human NCI-H460 cells assessed as cell viability for 24 hrs by MTT assay; type: functional, cell-based; conditions: NCI-H460, 24 h; method in brief: as §1
NCI-H460 [6] = experiment: Cytotoxicity against human NCI-H460 cells assessed as cell viability at 0 to 20 uM for 12 to 72 hrs by MTT assay; type: functional, cell-based
Method in brief: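 MTT was added for 4 h at 37 °C, formazan was dissolved in DMSO and read at 570. Viability is given as % of untreated cells. Mean ± SD, n = 4.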

NCI-H460 [7] = experiment: Inhibition of human NCI-H460 cells invasion after 24 hrs by transwell assay; type: functional, cell-based
Method in brief: (§2)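 Matrigel-coated Transwell inserts (8 μm pore) were seeded with H460 cells at 1.5 × 10^5/well in RPMI with 0.1% FBS plus compound (0−20 μM), with 10% FBS RPMI in the lower chamber, for 24 or 48 h. Cells that invaded the underside were stained with 10 μg/mL Hoechst 33342 for 30 min and counted per field by fluorescence microscopy. n = 4.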

NCI-H460 [8] = experiment: Induction of apoptosis in human NCI-H460 cells at 50 to 100 uM for 24 hrs by Hoechst-[…]/PI staining based fluorescence microscopic analysis; type: functional, cell-based
Method in brief: (§3)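 They were stained with 10 μg/mL Hoechst 33342 plus 5 μg/mL propidium iodide for 30 min. Apoptotic (Hoechst-condensed) and necrotic (PI-positive) cells were scored by fluorescence microscopy as % versus untreated control.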

NCI-H460 [9] = experiment: Inhibition of human NCI-H460 cells migration after 24 to 72 hrs by wound healing assay; type: functional, cell-based
Method in brief: (§4)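 H460 cells were seeded at 2.5 × 10^5/well and grown to a monolayer, then scratched with a 1 mm tip and washed with PBS. They were kept in serum-free RPMI with 0−20 μM for 24 h, or ± 20 μM for 24, 48 and 72 h. The wound was photographed, and migration was calculated as the change in wound space divided by that of control. Mean ± SD, n = 4.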

NCI-H460 [10] = experiment: Inhibition of human NCI-H460 cells migration at 5 uM after 24 hrs by wound healing assay; type: functional; conditions: NCI-H460, 24 h; method in brief: as §4
NCI-H460 [11] = experiment: Inhibition of human NCI-H460 cells migration at 10 uM after 24 hrs by wound healing assay; type: functional; conditions: NCI-H460, 24 h; method in brief: as §4
NCI-H460 [12] = experiment: Inhibition of human NCI-H460 cells migration at 20 uM after 24 hrs by wound healing assay; type: functional; conditions: NCI-H460, 24 h; method in brief: as §4
NCI-H460 [13] = experiment: Inhibition of human NCI-H460 cells migration at 20 uM by wound healing assay; type: functional, cell-based; conditions: TDE = time-dependent effect; method in brief: as §4
NCI-H460 [14] = experiment: Inhibition of human NCI-H460 cells migration at 10 uM after 24 hrs by Boyden chamber assay relative to control; type: functional
Method in brief: (§5)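 For the Boyden chamber, H460 cells at 5 × 10^4/well were placed on the upper side of an 8 μm Transwell filter in RPMI with 0.1% FBS plus compound (0−20 μM) for 24 h, with 10% FBS below. Non-migrated cells were swabbed off, and underside cells were stained with 10 μg/mL Hoechst 33342 for 30 min and counted per field. n = 4.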

NCI-H460 [15] = experiment: Inhibition of human NCI-H460 cells migration at 20 uM after 24 hrs by Boyden chamber assay relative to control; type: functional; method in brief: as §5
NCI-H460 [16] = experiment: Inhibition of human NCI-H460 cells migration at 5 uM after 24 hrs by Boyden chamber assay relative to control; type: functional; method in brief: as §5
NCI-H460 [17] = experiment: Inhibition of human NCI-H460 cells invasion at 0 to 20 uM by transwell assay; type: functional, cell-based; conditions: TDE = time-dependent effect; method in brief: as §2
NCI-H460 [18] = experiment: Decrease in filopodia protrussions in human NCI-H460 cells at 10 to 20 uM for 24 hrs by phalloidin staining based fluorescence microscopic analysis; type: functional, cell-based
Method in brief: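 H460 cells were seeded at 5 × 10^4/well and treated 24 h (0−20 μM). Cells were fixed in 4% paraformaldehyde, permeabilized with 0.1% Triton X-100 and blocked with 0.2% BSA, then stained with rhodamine-phalloidin (1:100, 15 min) or Hoechst 33342. Filopodia per cell were counted by fluorescence microscopy relative to untreated cells.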

NCI-H460 [19] = experiment: Decrease in Cdc42 expression in human NCI-H460 cells at 0 to 20 uM for 24 hrs by Western blot analysis; type: functional, cell-based
Method in brief: (§6)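 H460 cells were seeded at 5 × 10^5/well, left overnight, then exposed to 0−20 μM for 24 h. Lysis used Tris-HCl pH 7.5 buffer with Triton X-100, vanadate, NaF, PMSF and protease inhibitors, 40 min on ice. 60 μg protein per lane was run on 10% SDS-PAGE and blotted to nitrocellulose. Primary antibody overnight at 4 °C, then HRP secondary. Chemiluminescence, densitometry, β-actin loading control.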

NCI-H460 [20] = experiment: Decrease in Cav-1 expression in human NCI-H460 cells at 0 to 20 uM for 24 hrs by Western blot analysis; type: functional, cell-based; method in brief: as §6
[21] = target: RAC-alpha serine/threonine-protein kinase (Homo sapiens) (UniProt P31749); experiment: Inhibition of Akt phosphorylation at Ser473 in human NCI-H460 cells at 0 to 20 uM for 24 hrs by Western blot analysis; type: cell-based; method in brief: as §6
[22] = target: Focal adhesion kinase 1 (Homo sapiens) (UniProt Q05397); experiment: Inhibition of Fak phosphorylation at Tyr397 in human NCI-H460 cells at 0 to 20 uM for 24 hrs by Western blot analysis; type: cell-based; method in brief: as §6
NCI-H460 [23] = experiment: Effect on Fak expression in human NCI-H460 cells at 0 to 20 uM for 24 hrs by Western blot analysis; type: functional, cell-based; method in brief: as §6
NCI-H460 [24] = experiment: Inhibition of human NCI-H460 cells migration overexpressing Cav-1 at 20 uM after 24 hrs by wound healing assay; type: functional, cell-based
Method in brief: (§7)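 H460 cells were stably transfected (Lipofectamine 2000) with Cav-1 expression, Cav-1 shRNA or control plasmid, selected with antibiotic for 30 days and pooled, then passaged twice without G418. Confluent monolayers were scratched with a 1 mm tip and treated with 20 μM for 24 h. Wound-space change was expressed relative to untreated cells. n = 4.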

NCI-H460 [25] = experiment: Inhibition of human NCI-H460 cells migration transfected with Cav-1 shRNA at 20 uM after 24 hrs by wound healing assay; type: functional, cell-based; method in brief: as §7
NCI-H292 = experiment: Inhibition of human NCI-H292 cells migration at 0 to 20 uM after 24 hrs by wound healing assay; type: functional, cell-based
Method in brief: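 NCI-H292 cells in RPMI-1640 with 10% FBS were grown to a confluent monolayer and scratched with a 1 mm tip. They were incubated in serum-free RPMI with 0−20 μM for 24 h. The change in wound space was measured from photographs relative to untreated cells.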

HaCaT = experiment: Cytotoxicity against human HaCaT cells assessed as cell migration at 0 to 20 uM after 24 hrs by wound healing assay; type: cell-based
Method in brief: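 HaCat keratinocytes grown in DMEM with 10% FBS, 2 mM L-glutamine and penicillin/streptomycin. A confluent monolayer was scratched with a 1 mm tip, washed with PBS, and kept in serum-free medium with compound (0−20 μM) for 24 h. The wound was photographed, and the change in wound space was expressed relative to untreated cells.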

NCI-H460 [26] = experiment: Induction of necrosis in human NCI-H460 cells at 50 to 100 uM for 24 hrs by Hoechst-[…]/PI staining based fluorescence microscopic analysis; type: functional, cell-based; method in brief: as §3
NCI-H460 [27] = experiment: Effect on unphosphorylated Akt level in human NCI-H460 cells at 0 to 20 uM for 24 hrs by Western blot analysis; type: functional, cell-based; method in brief: as §6

Chain of RAC-alpha serine/threonine-protein kinase (Homo sapiens) (P31749 whole entry): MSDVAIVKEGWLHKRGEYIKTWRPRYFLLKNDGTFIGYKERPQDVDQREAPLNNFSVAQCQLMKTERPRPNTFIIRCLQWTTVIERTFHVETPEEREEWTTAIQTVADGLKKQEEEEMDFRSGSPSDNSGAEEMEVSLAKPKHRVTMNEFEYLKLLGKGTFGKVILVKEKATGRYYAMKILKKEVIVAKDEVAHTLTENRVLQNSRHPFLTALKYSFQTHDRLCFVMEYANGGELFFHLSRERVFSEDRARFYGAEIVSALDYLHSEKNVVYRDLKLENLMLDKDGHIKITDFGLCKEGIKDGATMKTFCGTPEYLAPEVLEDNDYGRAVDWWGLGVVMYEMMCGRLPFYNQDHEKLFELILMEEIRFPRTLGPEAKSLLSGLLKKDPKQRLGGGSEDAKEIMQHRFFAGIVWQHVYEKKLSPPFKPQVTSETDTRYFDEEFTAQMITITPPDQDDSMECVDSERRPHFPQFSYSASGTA
Chain of Focal adhesion kinase 1 (Homo sapiens) (Q05397 2-1052 limits assumed): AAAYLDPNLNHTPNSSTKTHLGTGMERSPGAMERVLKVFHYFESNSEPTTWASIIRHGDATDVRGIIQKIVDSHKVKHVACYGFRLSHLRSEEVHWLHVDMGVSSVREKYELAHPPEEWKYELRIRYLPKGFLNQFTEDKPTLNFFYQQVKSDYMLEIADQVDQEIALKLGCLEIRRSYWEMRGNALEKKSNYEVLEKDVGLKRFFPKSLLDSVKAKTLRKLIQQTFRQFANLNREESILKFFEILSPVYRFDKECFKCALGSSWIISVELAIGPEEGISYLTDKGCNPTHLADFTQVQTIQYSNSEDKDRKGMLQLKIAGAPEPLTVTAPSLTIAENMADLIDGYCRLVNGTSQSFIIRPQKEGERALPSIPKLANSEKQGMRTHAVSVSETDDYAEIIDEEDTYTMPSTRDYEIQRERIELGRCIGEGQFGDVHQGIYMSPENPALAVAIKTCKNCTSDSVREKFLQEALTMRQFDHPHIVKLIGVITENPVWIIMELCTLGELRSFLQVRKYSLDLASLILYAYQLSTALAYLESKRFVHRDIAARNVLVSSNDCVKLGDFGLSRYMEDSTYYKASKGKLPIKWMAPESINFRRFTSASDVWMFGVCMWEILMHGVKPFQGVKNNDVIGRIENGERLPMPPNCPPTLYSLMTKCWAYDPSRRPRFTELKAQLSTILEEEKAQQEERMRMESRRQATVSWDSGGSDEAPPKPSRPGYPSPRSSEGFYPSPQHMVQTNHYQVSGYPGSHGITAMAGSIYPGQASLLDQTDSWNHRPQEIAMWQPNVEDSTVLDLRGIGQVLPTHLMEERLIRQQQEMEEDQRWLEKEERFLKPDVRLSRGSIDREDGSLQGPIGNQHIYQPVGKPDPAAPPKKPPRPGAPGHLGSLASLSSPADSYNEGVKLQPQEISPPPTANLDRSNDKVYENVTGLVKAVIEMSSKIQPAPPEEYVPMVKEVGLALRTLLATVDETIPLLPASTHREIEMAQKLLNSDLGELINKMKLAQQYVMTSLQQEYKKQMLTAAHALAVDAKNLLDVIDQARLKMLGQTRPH

COc1cc(O)cc(CCc2ccc(O)c(OC)c2)c1 [GIGANTOL]
viability at 50 µM (NCI-H460 [1]): 83%
viability at 100 µM (NCI-H460 [2]): 80%
viability at 500 µM (NCI-H460 [3]): 20%
Activity (NCI-H460 [4]): inactive
IC50 (NCI-H460 [5]): 248 µM
Activity (NCI-H460 [6]): inactive
inhibition (NCI-H460 [7]): Dose-dependent effect
Activity (NCI-H460 [8]): Active
inhibition (NCI-H460 [9]): Dose-dependent effect
inhibition at 5 µM (NCI-H460 [10]): 30%
inhibition at 10 µM (NCI-H460 [11]): 50%
inhibition at 20 µM (NCI-H460 [12]): 70%
inhibition (NCI-H460 [13]): tde
fold change (FC) (NCI-H460 [14]): 0.4
fold change (FC) (NCI-H460 [15]): 0.3
fold change (FC) (NCI-H460 [16]): 0.7
inhibition (NCI-H460 [17]): tde
inhibition (NCI-H460 [18]): Active
inhibition (NCI-H460 [19]): Active
inhibition (NCI-H460 [20]): Active
inhibition [21]: Active
Activity [22]: inactive
Activity (NCI-H460 [23]): inactive
inhibition (NCI-H460 [24]): Active
inhibition (NCI-H460 [25]): Active
inhibition (NCI-H292): Active
Activity (HaCaT): Non-toxic
Activity (NCI-H460 [26]): inactive
Activity (NCI-H460 [27]): inactive

Reference: ChEMBL document CHEMBL3297714, “Gigantol, a bibenzyl from Dendrobium draconis, inhibits the migratory behavior of non-small cell lung cancer cells” (J Nat Prod, 2014)
